What was measured:
Cannabinoid receptor 1 = Cannabinoid receptor 1 (Homo sapiens, UniProt P21554); assay: Binding affinity to human CB1 receptor
Cannabinoid receptor 2 = Cannabinoid receptor 2 (Homo sapiens, UniProt P34972); assay: Binding affinity to human CB2 receptor
[1] = Drug level in rat plasma at 1 mg/kg, iv after 4 hrs; type: ADME, organism-based; design: dose 1 mg/kg, route intravenous; conditions: read-out: Drug uptake
Method in brief: (§1)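 Rats given 1 mg/kg intravenously; brain and plasma drug concentrations measured 4 h after dosing, and the brain/plasma ratio taken from these levels.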

[2] = Ratio of drug level in brain to plasma in rat at 1 mg/kg, iv after 4 hrs; type: ADME, organism-based; design: dose 1 mg/kg, route intravenous; conditions: brain and plasma; method in brief: as §1
[3] = Half life in rat at 1 mg/kg, iv after 4 hrs; type: ADME, organism-based; design: dose 1 mg/kg, route intravenous; conditions: in vivo
[4] = Clearance in rat plasma at 1 mg/kg, iv after 4 hrs; type: ADME, organism-based; design: dose 1 mg/kg, route intravenous
[5] = Oral bioavailability in rat at 1 mg/kg, iv after 4 hrs; type: ADME, organism-based; conditions: in vivo
[6] = Drug level in rat brain at 1 mg/kg, iv after 4 hrs; type: ADME, organism-based; design: dose 1 mg/kg, route intravenous; conditions: read-out: Drug uptake; method in brief: as §1

Chain of Cannabinoid receptor 1 (P21554 whole entry): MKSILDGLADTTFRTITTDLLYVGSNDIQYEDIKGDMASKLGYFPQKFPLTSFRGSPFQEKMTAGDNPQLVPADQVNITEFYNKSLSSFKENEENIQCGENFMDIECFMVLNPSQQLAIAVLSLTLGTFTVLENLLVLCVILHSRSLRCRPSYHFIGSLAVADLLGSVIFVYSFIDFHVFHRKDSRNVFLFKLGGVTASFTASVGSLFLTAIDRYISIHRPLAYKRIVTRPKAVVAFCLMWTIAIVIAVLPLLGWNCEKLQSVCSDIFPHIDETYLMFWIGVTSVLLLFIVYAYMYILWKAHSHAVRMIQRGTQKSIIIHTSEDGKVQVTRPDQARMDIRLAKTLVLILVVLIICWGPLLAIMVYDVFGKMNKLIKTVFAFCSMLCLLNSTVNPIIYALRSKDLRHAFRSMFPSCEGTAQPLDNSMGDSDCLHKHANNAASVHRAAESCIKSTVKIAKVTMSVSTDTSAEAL
Chain of Cannabinoid receptor 2 (P34972 whole entry): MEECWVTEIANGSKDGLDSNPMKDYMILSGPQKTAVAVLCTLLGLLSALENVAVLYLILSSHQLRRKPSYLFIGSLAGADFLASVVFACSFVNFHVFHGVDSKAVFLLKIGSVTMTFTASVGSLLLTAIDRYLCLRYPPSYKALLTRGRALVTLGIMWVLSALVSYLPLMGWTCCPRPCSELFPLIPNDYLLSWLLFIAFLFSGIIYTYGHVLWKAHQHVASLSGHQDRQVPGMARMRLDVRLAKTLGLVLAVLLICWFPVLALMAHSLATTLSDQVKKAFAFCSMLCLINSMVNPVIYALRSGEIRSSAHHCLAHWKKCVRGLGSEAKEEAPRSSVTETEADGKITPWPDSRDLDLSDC

SMILES	IC50 (Cannabinoid receptor 1)	IC50 (Cannabinoid receptor 2)	other results
CC(C)(CO)NC(=O)C1CC(C)(C)Oc2nc(-c3ccc(Cl)cc3Cl)c(-c3ccc(Cl)cc3)cc21 (single isomer, unassigned; enantiomer 2) [6-(4-CHLOROPHENYL)-7-(2,4-DICHLOROPHENYL)-N-(1-HYDROXY-2-METHYLPROPAN-2-YL)-2,2-DIMETHYL-3,4-DIHYDRO-2H-PYRANO[2,3-B]PYRIDINE-4-CARBOXAMIDE (ENANTIOMERIC MIX)]	150 nM	7450 nM	
CC1(C)CC(NC(=O)CO)c2cc(-c3ccc(Cl)cc3)c(-c3ccc(Cl)cc3Cl)nc2O1 (single isomer, unassigned; enantiomer 1) [N-(6-(4-CHLOROPHENYL)-7-(2,4-DICHLOROPHENYL)-2,2-DIMETHYL-3,4-DIHYDRO-2H-PYRANO[2,3-B]PYRIDIN-4-YL)-2-HYDROXYACETAMIDE (ENANTIOMERIC MIX)]	1.7 nM	4780 nM	
CC1CC(=O)c2cc(-c3ccc(Cl)cc3)c(-c3ccccc3Cl)nc2O1 (racemic)	21 nM	6300 nM	
CC1(C)CC(NC(=O)CCO)c2cc(-c3ccc(Cl)cc3)c(-c3ccc(Cl)cc3Cl)nc2O1 (single isomer, unassigned; enantiomer 2) [N-(6-(4-CHLOROPHENYL)-7-(2,4-DICHLOROPHENYL)-2,2-DIMETHYL-3,4-DIHYDRO-2H-PYRANO[2,3-B]PYRIDIN-4-YL)-3-HYDROXYPROPANAMIDE (ENANTIOMERIC MIX)]	14 nM	5400 nM	
CC1(C)CC(NC(=O)C(C)(C)CO)c2cc(-c3ccc(Cl)cc3)c(-c3ccc(Cl)cc3Cl)nc2O1 (single isomer, unassigned; enantiomer 1) [N-(6-(4-CHLOROPHENYL)-7-(2,4-DICHLOROPHENYL)-2,2-DIMETHYL-3,4-DIHYDRO-2H-PYRANO[2,3-B]PYRIDIN-4-YL)-3-HYDROXY-2,2-DIMETHYLPROPANAMIDE (ENANTIOMERIC MIX)]	2.1 nM	570 nM	
CC1(C)CC(C(N)=O)c2cc(-c3ccc(Cl)cc3)c(-c3ccc(Cl)cc3Cl)nc2O1 (single isomer, unassigned; enantiomer 2) [6-(4-CHLOROPHENYL)-7-(2,4-DICHLOROPHENYL)-2,2-DIMETHYL-3,4-DIHYDRO-2H-PYRANO[2,3-B]PYRIDINE-4-CARBOXAMIDE (ENANTIOMERIC MIX)]	220 nM	> 2000 nM	
CC1(C)CC(C(N)=O)c2cc(-c3ccc(Cl)cc3)c(-c3ccc(Cl)cc3Cl)nc2O1 (single isomer, unassigned; enantiomer 1) [6-(4-CHLOROPHENYL)-7-(2,4-DICHLOROPHENYL)-2,2-DIMETHYL-3,4-DIHYDRO-2H-PYRANO[2,3-B]PYRIDINE-4-CARBOXAMIDE (ENANTIOMERIC MIX)]	97 nM	2480 nM	
CC1(C)CC(NC(=O)CO)c2cc(-c3ccc(Cl)cc3)c(-c3ccccc3Cl)nc2O1 (single isomer, unassigned) [N-(7-(2-CHLOROPHENYL)-6-(4-CHLOROPHENYL)-2,2-DIMETHYL-3,4-DIHYDRO-2H-PYRANO[2,3-B]PYRIDIN-4-YL)-2-HYDROXYACETAMIDE (ENANTIOMERIC MIX)]	360 nM	10100 nM	
CCC1(CC)CC(=O)c2cc(-c3ccc(Cl)cc3)c(-c3ccccc3Cl)nc2O1	15 nM	4200 nM	
O=C1CC2(CCCC2)Oc2nc(-c3ccccc3Cl)c(-c3ccc(Cl)cc3)cc21	23 nM	3000 nM	
CC1(C)CC(NC(=O)CO)c2cc(-c3ccc(Cl)cc3)c(-c3ccccc3Cl)nc2O1 (single isomer, unassigned; enantiomer 1) [N-(7-(2-CHLOROPHENYL)-6-(4-CHLOROPHENYL)-2,2-DIMETHYL-3,4-DIHYDRO-2H-PYRANO[2,3-B]PYRIDIN-4-YL)-2-HYDROXYACETAMIDE (ENANTIOMERIC MIX)]	46 nM	> 2000 nM	
O=C1CC2(CCS(=O)(=O)CC2)Oc2nc(-c3ccccc3Cl)c(-c3ccc(Cl)cc3)cc21	15 nM	4100 nM	
C[C@@H](O)C(=O)NC1CC2(CCCCC2)Oc2nc(-c3ccccc3Cl)c(-c3ccc(Cl)cc3)cc21 (stereo in doubt; 12h) [(2R)-N-(7'-(2-CHLOROPHENYL)-6'-(4-CHLOROPHENYL)-3',4'-DIHYDROSPIRO[CYCLOHEXANE-1,2'-PYRANO[2,3-B]PYRIDINE]-4'-YL)-2-HYDROXYPROPANAMIDE (ENANTIOMERIC MIX)]	2 nM	3400 nM	
CC(C)(CO)NC(=O)C1CC(C)(C)Oc2nc(-c3ccc(Cl)cc3Cl)c(-c3ccc(Cl)cc3)cc21 (single isomer, unassigned; enantiomer 1) [6-(4-CHLOROPHENYL)-7-(2,4-DICHLOROPHENYL)-N-(1-HYDROXY-2-METHYLPROPAN-2-YL)-2,2-DIMETHYL-3,4-DIHYDRO-2H-PYRANO[2,3-B]PYRIDINE-4-CARBOXAMIDE (ENANTIOMERIC MIX)]	14 nM	5150 nM	
O=C1CC2(CCSCC2)Oc2nc(-c3ccccc3Cl)c(-c3ccc(Cl)cc3)cc21	4.9 nM	8000 nM	
C[C@H](O)C(=O)NC1CC2(CCCCC2)Oc2nc(-c3ccccc3Cl)c(-c3ccc(Cl)cc3)cc21 (stereo in doubt; 12f) [(2S)-N-(7'-(2-CHLOROPHENYL)-6'-(4-CHLOROPHENYL)-3',4'-DIHYDROSPIRO[CYCLOHEXANE-1,2'-PYRANO[2,3-B]PYRIDINE]-4'-YL)-2-HYDROXYPROPANAMIDE (ENANTIOMERIC MIX)]	13 nM	10000 nM	
C[C@@H](O)C(=O)NC1CC2(CCCCC2)Oc2nc(-c3ccccc3Cl)c(-c3ccc(Cl)cc3)cc21 (single isomer, unassigned; enantiomer 1)	0.2 nM	3600 nM	
CC1(C)CC(NC(=O)CO)c2cc(-c3ccc(Cl)cc3)c(-c3ccc(Cl)cc3Cl)nc2O1 (single isomer, unassigned; enantiomer 2) [N-(6-(4-CHLOROPHENYL)-7-(2,4-DICHLOROPHENYL)-2,2-DIMETHYL-3,4-DIHYDRO-2H-PYRANO[2,3-B]PYRIDIN-4-YL)-2-HYDROXYACETAMIDE (ENANTIOMERIC MIX)]	670 nM	6610 nM	

SMILES	IC50 (Cannabinoid receptor 1)	IC50 (Cannabinoid receptor 2)	other results
CC1(C)CC(O)c2cc(-c3ccc(Cl)cc3)c(-c3ccc(Cl)cc3Cl)nc2O1 (racemic)	130 nM	4950 nM	
CC1(C)CC(N)c2cc(-c3ccc(Cl)cc3)c(-c3ccc(Cl)cc3Cl)nc2O1 (racemic)	110 nM	7760 nM	
O=C(CO)NC1CC2(CCCCC2)Oc2nc(-c3ccccc3Cl)c(-c3ccc(Cl)cc3)cc21 (racemic)	0.3 nM	4200 nM	concentration at 4 h [1]: 16 nM; Kp at 4 h [2]: 1.7; half-life [3]: 0.8 h; clearance [4]: 34 mL/min/kg; bioavailability [5]: 13%; concentration at 4 h [6]: 27 nM
CC(C)(O)C(=O)NC1CC2(CCCCC2)Oc2nc(-c3ccccc3Cl)c(-c3ccc(Cl)cc3)cc21 (single isomer, unassigned; enantiomer 2) [N-(7'-(2-CHLOROPHENYL)-6'-(4-CHLOROPHENYL)-3',4'-DIHYDROSPIRO[CYCLOHEXANE-1,2'-PYRANO[2,3-B]PYRIDINE]-4'-YL)-2-HYDROXY-2-METHYLPROPANAMIDE (ENANTIOMERIC MIX)]	18 nM	12000 nM	
C[C@@H](O)C(=O)NC1CC(C)(C)Oc2nc(-c3ccc(Cl)cc3Cl)c(-c3ccc(Cl)cc3)cc21 (single isomer, unassigned)			concentration at 4 h [1]: 321 nM; Kp at 4 h [2]: 0.38; half-life [3]: 7.9 h; clearance [4]: 4 mL/min/kg; bioavailability [5]: 100%; concentration at 4 h [6]: 122 nM
CN1CCC2(CC1)CC(=O)c1cc(-c3ccc(Cl)cc3)c(-c3ccccc3Cl)nc1O2	790 nM	> 2000 nM	
CC1(C)CC(=O)c2cc(-c3ccc(Cl)cc3)c(-c3ccccc3Cl)nc2O1	120 nM	2300 nM	
CC1(C)CC(C)(O)c2cc(-c3ccc(Cl)cc3)c(-c3ccc(Cl)cc3Cl)nc2O1 (racemic)	80 nM	2920 nM	
CC1(C)CC(NC(=O)C(C)(C)CO)c2cc(-c3ccc(Cl)cc3)c(-c3ccc(Cl)cc3Cl)nc2O1 (single isomer, unassigned; enantiomer 2) [N-(6-(4-CHLOROPHENYL)-7-(2,4-DICHLOROPHENYL)-2,2-DIMETHYL-3,4-DIHYDRO-2H-PYRANO[2,3-B]PYRIDIN-4-YL)-3-HYDROXY-2,2-DIMETHYLPROPANAMIDE (ENANTIOMERIC MIX)]	34 nM	7600 nM	
O=C1CC2(CCCCC2)Oc2nc(-c3ccccc3Cl)c(-c3ccc(Cl)cc3)cc21	8.2 nM	8300 nM	
CC(C)C1CC(=O)c2cc(-c3ccc(Cl)cc3)c(-c3ccccc3Cl)nc2O1 (racemic)	3.2 nM	3300 nM	
CC1(C)CC(=O)c2cc(-c3ccc(Cl)cc3)c(-c3ccc(Cl)cc3Cl)nc2O1	47 nM	1300 nM	
CC(C)(C)C1CC(=O)c2cc(-c3ccc(Cl)cc3)c(-c3ccccc3Cl)nc2O1 (racemic)	1.9 nM	3400 nM	
O=C1CC(c2cccc(F)c2)Oc2nc(-c3ccccc3Cl)c(-c3ccc(Cl)cc3)cc21 (racemic)	1.7 nM	> 2000 nM	
C[C@H](O)C(=O)NC1CC2(CCCCC2)Oc2nc(-c3ccccc3Cl)c(-c3ccc(Cl)cc3)cc21 (stereo in doubt; 12e) [(2S)-N-(7'-(2-CHLOROPHENYL)-6'-(4-CHLOROPHENYL)-3',4'-DIHYDROSPIRO[CYCLOHEXANE-1,2'-PYRANO[2,3-B]PYRIDINE]-4'-YL)-2-HYDROXYPROPANAMIDE (ENANTIOMERIC MIX)]	0.4 nM	1800 nM	
COC1CC(C)(C)Oc2nc(-c3ccc(Cl)cc3Cl)c(-c3ccc(Cl)cc3)cc21 (racemic)	19 nM	3790 nM	
CC(=O)NC1CC2(CCCCC2)Oc2nc(-c3ccccc3Cl)c(-c3ccc(Cl)cc3)cc21 (racemic)	1.3 nM	3900 nM	

From ChEMBL document CHEMBL1158602, “Dihydro-pyrano[2,3-b]pyridines and tetrahydro-1,8-naphthyridines as CB1 receptor inverse agonists: synthesis, SAR and biological evaluation” (Bioorg Med Chem Lett, 2010)
